Assay results from ChEMBL document CHEMBL4765363, “Design, synthesis and biological evaluation of 4-aniline quinazoline derivatives conjugated with hydrogen sulfide (HS) donors as potent EGFR inhibitors against L858R resistance mutation” (Eur J Med Chem, 2020).

How the values were obtained:
[1] = biological target: Epidermal growth factor receptor (Mus musculus) (UniProt Q01279); details: BaF3, time 72.0 hrs
[2] = biological target: Epidermal growth factor receptor (Homo sapiens) (UniProt P00533); assay: Inhibition of wild type EGFR in human A549 cells assessed as cell growth inhibition measured after 72 hrs by Celltiter-Glo luminescent cell viability assay; format: cell-based
Epidermal growth factor receptor (Homo sapiens), sequence (P00533 whole entry): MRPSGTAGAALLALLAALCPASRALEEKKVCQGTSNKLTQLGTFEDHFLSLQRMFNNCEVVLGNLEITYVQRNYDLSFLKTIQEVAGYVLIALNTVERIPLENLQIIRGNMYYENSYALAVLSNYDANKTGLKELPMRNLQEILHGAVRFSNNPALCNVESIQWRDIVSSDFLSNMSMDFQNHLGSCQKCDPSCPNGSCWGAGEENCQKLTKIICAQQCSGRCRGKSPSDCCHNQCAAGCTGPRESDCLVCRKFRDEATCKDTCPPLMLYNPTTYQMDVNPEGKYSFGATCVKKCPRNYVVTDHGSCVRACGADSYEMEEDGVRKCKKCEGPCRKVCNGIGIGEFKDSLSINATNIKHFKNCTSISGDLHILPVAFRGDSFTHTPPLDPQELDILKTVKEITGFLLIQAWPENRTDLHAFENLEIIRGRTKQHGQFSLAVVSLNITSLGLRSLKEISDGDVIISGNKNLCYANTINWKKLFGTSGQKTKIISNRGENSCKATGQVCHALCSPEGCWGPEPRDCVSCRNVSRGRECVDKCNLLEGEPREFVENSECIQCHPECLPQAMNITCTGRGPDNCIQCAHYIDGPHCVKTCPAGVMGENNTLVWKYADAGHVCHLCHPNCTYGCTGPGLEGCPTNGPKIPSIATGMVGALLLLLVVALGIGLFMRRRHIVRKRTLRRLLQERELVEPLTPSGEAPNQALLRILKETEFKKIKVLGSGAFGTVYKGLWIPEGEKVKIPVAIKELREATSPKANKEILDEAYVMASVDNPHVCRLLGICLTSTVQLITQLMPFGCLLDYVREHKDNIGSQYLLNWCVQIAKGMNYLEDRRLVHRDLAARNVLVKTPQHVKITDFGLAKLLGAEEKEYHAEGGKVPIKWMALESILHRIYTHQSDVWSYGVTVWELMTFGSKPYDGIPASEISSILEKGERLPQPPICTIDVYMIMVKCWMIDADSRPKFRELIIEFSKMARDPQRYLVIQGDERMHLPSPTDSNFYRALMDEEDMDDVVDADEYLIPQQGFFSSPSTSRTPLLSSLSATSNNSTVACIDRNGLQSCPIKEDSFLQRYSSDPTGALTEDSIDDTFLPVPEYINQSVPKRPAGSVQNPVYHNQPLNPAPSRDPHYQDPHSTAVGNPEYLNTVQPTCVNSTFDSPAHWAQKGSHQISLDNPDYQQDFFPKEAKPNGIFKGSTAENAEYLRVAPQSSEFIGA
Method in brief: (§1)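 Cells seeded at 2500-3000 per well and exposed to test agents across a concentration series for 72 h. Viability read by CellTiter-Glo luminescence, normalized to DMSO controls. Mean of three independent measurements (standard error <20%); GI50 obtained by curve fitting. Single-concentration readout is proliferation rate at 10 µM.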

[3] = system: Epidermal growth factor receptor (Homo sapiens), P00533 [L858R]; details: BaF3, time 72.0 hrs
Epidermal growth factor receptor (Homo sapiens), P00533 [L858R], sequence (P00533 whole entry L858R): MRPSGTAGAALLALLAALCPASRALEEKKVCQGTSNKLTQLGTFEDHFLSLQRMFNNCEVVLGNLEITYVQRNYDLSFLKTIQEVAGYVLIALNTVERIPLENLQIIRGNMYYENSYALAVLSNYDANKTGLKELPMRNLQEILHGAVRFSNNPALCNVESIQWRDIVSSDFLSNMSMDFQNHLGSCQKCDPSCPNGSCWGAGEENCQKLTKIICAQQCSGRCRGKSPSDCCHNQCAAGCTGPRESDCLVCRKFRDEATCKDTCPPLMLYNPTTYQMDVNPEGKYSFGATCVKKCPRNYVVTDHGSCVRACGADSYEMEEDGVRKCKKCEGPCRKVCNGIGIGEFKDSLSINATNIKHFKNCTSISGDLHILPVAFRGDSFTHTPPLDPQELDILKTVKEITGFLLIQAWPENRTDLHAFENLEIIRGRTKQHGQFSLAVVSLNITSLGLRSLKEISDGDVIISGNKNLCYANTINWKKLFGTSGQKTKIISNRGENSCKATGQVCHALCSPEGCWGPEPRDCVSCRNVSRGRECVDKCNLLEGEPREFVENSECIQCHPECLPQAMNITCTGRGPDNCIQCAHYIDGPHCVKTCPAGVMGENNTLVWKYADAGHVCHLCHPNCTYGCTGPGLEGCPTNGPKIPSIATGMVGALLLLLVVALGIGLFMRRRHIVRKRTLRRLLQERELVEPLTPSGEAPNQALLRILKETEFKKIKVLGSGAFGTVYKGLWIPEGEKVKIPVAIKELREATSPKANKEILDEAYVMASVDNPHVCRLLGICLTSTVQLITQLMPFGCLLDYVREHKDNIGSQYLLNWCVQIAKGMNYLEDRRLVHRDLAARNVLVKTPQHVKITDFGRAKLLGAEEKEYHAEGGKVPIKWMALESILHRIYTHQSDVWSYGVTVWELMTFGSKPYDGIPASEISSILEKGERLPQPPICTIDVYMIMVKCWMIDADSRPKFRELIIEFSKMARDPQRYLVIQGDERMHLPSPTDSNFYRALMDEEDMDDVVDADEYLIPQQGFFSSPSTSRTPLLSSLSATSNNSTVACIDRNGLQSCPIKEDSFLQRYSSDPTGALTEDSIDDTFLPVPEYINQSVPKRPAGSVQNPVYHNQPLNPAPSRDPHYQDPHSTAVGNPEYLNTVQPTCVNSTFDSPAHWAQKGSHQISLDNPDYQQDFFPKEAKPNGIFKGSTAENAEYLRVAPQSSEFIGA

[4] = biological target: Epidermal growth factor receptor (Homo sapiens) (UniProt P00533); details: BaF3, time 72.0 hrs
[5] = system: Epidermal growth factor receptor (Homo sapiens), P00533 [L858R]; details: NCI-H3255, time 72.0 hrs
[6] = system: Epidermal growth factor receptor (Homo sapiens), P00533 [L858R,T790M]; details: BaF3, time 72.0 hrs
Epidermal growth factor receptor (Homo sapiens), P00533 [L858R,T790M], sequence (P00533 whole entry T790M/L858R, looked up): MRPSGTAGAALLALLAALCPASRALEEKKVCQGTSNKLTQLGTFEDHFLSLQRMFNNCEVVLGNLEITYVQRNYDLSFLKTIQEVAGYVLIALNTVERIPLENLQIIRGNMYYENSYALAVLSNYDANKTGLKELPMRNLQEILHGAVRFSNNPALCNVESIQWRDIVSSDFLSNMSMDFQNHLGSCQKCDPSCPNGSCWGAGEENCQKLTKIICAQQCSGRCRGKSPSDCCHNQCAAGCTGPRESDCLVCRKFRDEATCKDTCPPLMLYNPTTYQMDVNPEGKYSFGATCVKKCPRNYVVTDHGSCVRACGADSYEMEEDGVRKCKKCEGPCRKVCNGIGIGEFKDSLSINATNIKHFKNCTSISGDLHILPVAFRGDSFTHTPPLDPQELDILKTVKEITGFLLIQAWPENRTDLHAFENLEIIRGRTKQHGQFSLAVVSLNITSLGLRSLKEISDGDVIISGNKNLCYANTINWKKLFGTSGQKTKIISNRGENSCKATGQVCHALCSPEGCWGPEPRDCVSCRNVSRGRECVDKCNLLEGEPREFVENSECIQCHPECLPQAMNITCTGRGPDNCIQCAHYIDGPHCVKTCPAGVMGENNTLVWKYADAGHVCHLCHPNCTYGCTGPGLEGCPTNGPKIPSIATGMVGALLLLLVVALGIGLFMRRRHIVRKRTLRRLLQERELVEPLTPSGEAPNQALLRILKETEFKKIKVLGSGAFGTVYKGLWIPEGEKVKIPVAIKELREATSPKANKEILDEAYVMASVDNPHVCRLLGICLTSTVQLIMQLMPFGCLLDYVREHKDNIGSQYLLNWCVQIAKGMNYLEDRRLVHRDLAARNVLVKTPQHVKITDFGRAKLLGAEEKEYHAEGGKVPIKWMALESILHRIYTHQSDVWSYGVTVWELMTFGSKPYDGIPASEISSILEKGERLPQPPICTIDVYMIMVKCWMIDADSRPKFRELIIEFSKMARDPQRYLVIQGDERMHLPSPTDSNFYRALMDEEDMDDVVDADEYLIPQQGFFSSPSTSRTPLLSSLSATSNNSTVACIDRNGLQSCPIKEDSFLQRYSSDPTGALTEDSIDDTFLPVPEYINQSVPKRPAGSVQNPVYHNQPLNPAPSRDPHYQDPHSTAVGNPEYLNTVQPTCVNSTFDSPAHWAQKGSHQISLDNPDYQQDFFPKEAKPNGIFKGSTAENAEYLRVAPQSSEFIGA

HUVEC = assay: Cytotoxicity against HUVEC assessed as reduction in cell viability measured after 72 hrs by Celltiter-Glo luminescent cell viability assay; format: cell-based; details: Homo sapiens
Method in brief: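 Cells seeded at 2500-3000 per well, exposed to a range of compound concentrations for 72 h. Viability read by CellTiter-Glo luminescence. Data normalised to DMSO controls, given as the mean of three independent measurements, with IC50 obtained by curve fitting.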

NCI-H3255 [7] = assay: Cell cycle arrest in human NCI-H3255 cells assessed as accumulation at S phase at 5 uM measured after 72 hrs by propidium iodide staining based flow cytometry (reference value: 36.26%); format: functional
Method in brief: (§2)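 H3255 cells in 10% FBS/RPMI given DMSO or compound at 1, 5 or 10 µM for 72 h, then washed in cold PBS, fixed in 70% cold ethanol and held overnight at -20 °C. Stained with PI/RNase buffer for 15 min at room temperature, then analysed by flow cytometry with ModFit phase modelling.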

NCI-H3255 [8] = assay: Cell cycle arrest in human NCI-H3255 cells assessed as accumulation at S phase at 1 uM measured after 72 hrs by propidium iodide staining based flow cytometry (reference value: 36.26%); format: functional
Method in brief: as §2

NCI-H3255 [9] = assay: Cell cycle arrest in human NCI-H3255 cells assessed as accumulation at G0/G1 phase at 1 uM measured after 72 hrs by propidium iodide staining based flow cytometry (reference value: 53.55%); format: functional
Method in brief: as §2

[10] = system: Epidermal growth factor receptor (Homo sapiens), P00533 [L858R]; assay: Inhibition of EGFR L858R mutant phosphorylation at Y1068 residue in human NCI-H3255 cells measured after 4 hrs by Western blot analysis; format: cell-based
Method in brief: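 H3255 cells treated with a range of concentrations for 4 h, then lysed in cold RIPA containing 1% PMSF. Lysate protein quantified by BCA, separated by SDS-PAGE and transferred to PVDF. Blocked in 5% milk, probed with anti-phospho-EGFR (Y1068) and developed by ECL.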

NCI-H3255 [11] = assay: Cell cycle arrest in human NCI-H3255 cells assessed as accumulation at S phase at 10 uM measured after 72 hrs by propidium iodide staining based flow cytometry (reference value: 36.26%); format: functional
Method in brief: as §2

[12] = system: Epidermal growth factor receptor (Homo sapiens), P00533 [C797S]; assay: Inhibition of TEL-fused EGFR C797S mutant (unknown origin) transfected in mouse BaF3 cells assessed as reduction in cell proliferation incubated for 72 hrs by Celltiter-Glo luminescent cell viability assay; format: cell-based
Method in brief: as §1

NCI-H3255 [13] = assay: Cell cycle arrest in human NCI-H3255 cells assessed as accumulation at G2/M phase at 10 uM measured after 72 hrs by propidium iodide staining based flow cytometry (reference value: 10.18%); format: functional
Method in brief: as §2

[14] = Induction of H2S generation in pH 7.4 PBS:acetone buffer at 10 to 200 uM measured after 3 hrs by NIR-HS probe based fluorescence spectrophotometric method; format: functional; details: dose 10-200 µM
Method in brief: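 NIR-HS probe (10 µM) incubated with compound (0, 5, 10, 50, 100, 200 µM) in PBS:acetone 2:3 (pH 7.4) at 37 °C for 3 h. Fluorescence read at ex 670 / em 723 nm.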

NCI-H3255 [15] = assay: Cell cycle arrest in human NCI-H3255 cells assessed as accumulation at G2/M phase at 1 uM measured after 72 hrs by propidium iodide staining based flow cytometry (reference value: 10.18%); format: functional
Method in brief: as §2

NCI-H3255 [16] = assay: Cell cycle arrest in human NCI-H3255 cells assessed as accumulation at G2/M phase at 5 uM measured after 72 hrs by propidium iodide staining based flow cytometry (reference value: 10.18%); format: functional
Method in brief: as §2

[17] = system: Epidermal growth factor receptor (Homo sapiens), P00533 [L858R]; assay: Inhibition of EGFR L858R mutant in human NCI-H3255 cells assessed as cell growth inhibition measured after 72 hrs in presence of ZnCl2 by Celltiter-Glo luminescent cell viability assay; format: cell-based
NCI-H3255 [18] = assay: Cell cycle arrest in human NCI-H3255 cells assessed as accumulation at G0/G1 phase at 5 uM measured after 72 hrs by propidium iodide staining based flow cytometry (reference value: 53.55%); format: functional
Method in brief: as §2

NCI-H3255 [19] = assay: Cell cycle arrest in human NCI-H3255 cells assessed as accumulation at G0/G1 phase at 10 uM measured after 72 hrs by propidium iodide staining based flow cytometry (reference value: 53.55%); format: functional
Method in brief: as §2

[20] = Induction of H2S generation in pH 7.4 PBS:acetone buffer at 20 uM measured within 1 hr by NIR-HS probe based fluorescence spectrophotometric method; format: functional
Method in brief: (§3)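 Compound at 20 µM incubated with NIR-HS (10 µM) in PBS:acetone 2:3 at 37 °C, sampled from 0 to 180 min (0, 5, 30, 60, 90, 120, 150, 180 min). Emission read at 723 nm (ex 670 nm). H2S quantified against a Na2S calibration curve (0-8 µM, same probe and conditions, 3 h, F/F0 at 723 nm).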

[21] = Induction of H2S generation in pH 7.4 PBS:acetone buffer at 20 uM measured after 2 hrs by NIR-HS probe based fluorescence spectrophotometric method; format: functional
Method in brief: as §3

NCI-H3255 [22] = assay: Antiproliferative activity against human NCI-H3255 cells assessed as cell growth inhibition at 10 uM measured after 72 hrs by Celltiter-Glo luminescent cell viability assay relative to control; details: NCI-H3255, 72 h

Epidermal growth factor receptor (Mus musculus), sequence (Q01279 whole entry): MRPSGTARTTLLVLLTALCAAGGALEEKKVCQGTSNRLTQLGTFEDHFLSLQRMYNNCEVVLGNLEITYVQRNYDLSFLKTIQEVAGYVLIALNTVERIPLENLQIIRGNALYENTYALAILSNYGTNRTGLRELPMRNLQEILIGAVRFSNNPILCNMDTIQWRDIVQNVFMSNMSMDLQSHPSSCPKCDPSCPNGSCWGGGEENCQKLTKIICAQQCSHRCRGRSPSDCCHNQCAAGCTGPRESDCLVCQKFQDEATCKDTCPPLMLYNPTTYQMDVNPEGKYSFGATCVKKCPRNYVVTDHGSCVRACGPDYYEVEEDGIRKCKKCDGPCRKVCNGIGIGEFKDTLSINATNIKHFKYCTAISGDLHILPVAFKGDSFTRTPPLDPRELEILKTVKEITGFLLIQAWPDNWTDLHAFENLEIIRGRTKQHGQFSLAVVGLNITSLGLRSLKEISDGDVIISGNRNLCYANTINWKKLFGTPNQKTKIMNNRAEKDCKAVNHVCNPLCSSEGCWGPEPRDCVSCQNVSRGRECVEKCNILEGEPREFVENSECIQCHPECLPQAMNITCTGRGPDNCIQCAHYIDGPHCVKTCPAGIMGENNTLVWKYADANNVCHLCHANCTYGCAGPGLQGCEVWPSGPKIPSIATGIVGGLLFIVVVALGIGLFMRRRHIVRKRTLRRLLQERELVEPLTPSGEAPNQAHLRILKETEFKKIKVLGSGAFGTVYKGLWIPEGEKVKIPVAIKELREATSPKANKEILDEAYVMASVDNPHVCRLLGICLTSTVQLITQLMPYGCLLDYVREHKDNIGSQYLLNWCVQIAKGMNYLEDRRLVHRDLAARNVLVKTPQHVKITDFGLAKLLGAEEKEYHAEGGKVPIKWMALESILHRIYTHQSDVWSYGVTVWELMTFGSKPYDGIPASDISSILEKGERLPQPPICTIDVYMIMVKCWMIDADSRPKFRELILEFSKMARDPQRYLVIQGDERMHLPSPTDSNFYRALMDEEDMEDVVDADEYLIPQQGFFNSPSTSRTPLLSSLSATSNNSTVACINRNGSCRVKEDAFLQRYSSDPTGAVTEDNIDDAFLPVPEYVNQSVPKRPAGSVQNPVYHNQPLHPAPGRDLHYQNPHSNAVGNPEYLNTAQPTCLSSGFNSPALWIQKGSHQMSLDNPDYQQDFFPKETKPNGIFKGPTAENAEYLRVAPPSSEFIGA

| SMILES | GI50 [1] [µM] | GI50 [2] [µM] | GI50 [3] [µM] | GI50 [4] [µM] | GI50 [5] [µM] | GI50 [6] [µM] | also measured |
| --- | --- | --- | --- | --- | --- | --- | --- |
| C=CCCSSCC(=O)Nc1ccc2ncnc(Nc3ccc(F)c(Cl)c3)c2c1 | > 10 | > 10 | 0.012 | > 10 | 0.349 | > 10 |  |
| O=C(COc1ccc(-c2cssc2=O)cc1)Nc1ccc2ncnc(Nc3cccc(C(F)(F)F)c3)c2c1 |  | > 10 |  |  |  |  |  |
| C=CCSSCCC(=O)OCCCOc1cc2ncnc(Nc3ccc(Br)cc3)c2cc1OC | 3.91 | > 10 | 0.058 | 2.34 | 1.35 | > 10 |  |
| COc1cc2c(Nc3cccc(Br)c3)ncnc2cc1OCCCOc1ccc(-c2cssc2=S)cc1 | 9.23 | > 10 | 0.12 | 3.06 | 2.4 | > 10 |  |
| COc1cc2c(Nc3cccc(C(F)(F)F)c3)ncnc2cc1OCCCOc1ccc(-c2cssc2=S)cc1 | 3.79 | > 10 | 0.38 | 1.98 | 7.47 | 1.65 |  |
| C=CCCSSCC(=O)Nc1ccc2ncnc(Nc3cccc(Br)c3)c2c1 | > 10 | > 10 | 0.011 | > 10 | 0.519 | > 10 |  |
| C=CC(=O)Nc1cc(Nc2nccc(-c3cn(C)c4ccccc34)n2)c(OC)cc1N(C)CCN(C)C [OSIMERTINIB] |  |  |  |  |  |  | IC50 (HUVEC): 7.28 µM |
| C=CCSSCCC(=O)OCCCOc1cc2ncnc(Nc3cccc(Br)c3)c2cc1OC | > 10 | > 10 | 0.008 | > 10 | 0.787 | 6.03 | Activity (NCI-H3255 [7]): 10.23%; Activity (NCI-H3255 [8]): 34.49%; Activity (NCI-H3255 [9]): 60.32%; IC50 (HUVEC): > 10 µM; inhibition [10]: Dose-dependent effect; Activity (NCI-H3255 [11]): 8.73%; GI50 [12]: 0.0069 µM; Activity (NCI-H3255 [13]): 2.66%; Drug metabolism [14]: Metabolite detected; Activity (NCI-H3255 [15]): 5.19%; Activity (NCI-H3255 [16]): 4.89%; GI50 [17]: 0.303 µM; Activity (NCI-H3255 [18]): 84.88%; Activity (NCI-H3255 [19]): 88.61%; Drug metabolism [20]: Metabolite detected |
| COc1ccc(Nc2ncnc3cc(OCCCOc4ccc(-c5cssc5=S)cc4)c(OC)cc23)cc1OC | 2.65 | > 10 | 0.83 | 3.39 | 8.58 | 6.35 | Drug metabolism [21]: Metabolite detected; Drug metabolism [14]: Metabolite detected |
| COc1cc2c(Nc3ccc(Br)cc3)ncnc2cc1OCCCOc1ccc(-c2cssc2=S)cc1 | 9.23 | > 10 | 0.25 | 9.56 | 1.41 | > 10 |  |
| COc1cc2c(Nc3ccc(F)c(Cl)c3)ncnc2cc1OCCCOc1ccc(-c2cssc2=S)cc1 | > 10 | > 10 | 0.27 | > 10 | > 10 | > 10 |  |
| C=CCCSSCC(=O)Nc1ccc2ncnc(Nc3cccc(C(F)(F)F)c3)c2c1 |  | > 10 |  |  |  |  |  |
| [Cl-].[Cl-].[Zn+2] [ZINC CHLORIDE] |  |  |  |  |  |  | Cell proliferation rate % at 10 µM (NCI-H3255 [22]): 54% |
| O=C(COc1ccc(-c2cssc2=O)cc1)Nc1ccc2ncnc(Nc3ccc(F)c(Cl)c3)c2c1 | 4.27 | > 10 | 0.29 | 2.49 | 4.36 | 3.16 | Drug metabolism [21]: Metabolite detected; Drug metabolism [14]: Metabolite detected |
| O=C(COc1ccc(-c2cssc2=O)cc1)Nc1ccc2ncnc(Nc3cccc(Br)c3)c2c1 |  | > 10 |  |  |  |  |  |
| COc1cc2c(Nc3ccc([N+](=O)[O-])cc3)ncnc2cc1OCCCOc1ccc(-c2cssc2=S)cc1 | 3.79 | > 10 | 0.6 | 4.08 | 1.87 | > 10 |  |
